The record followed here is ChEMBL document CHEMBL4190216, “Asymmetric 1,5-diarylpenta-1,4-dien-3-ones: Antiproliferative activity in prostate epithelial cell models and pharmacokinetic studies” (Eur J Med Chem, 2017).

The nature of series [1]: AUC in Sprague-Dawley rat at 10 mg/kg administered via oral gavage by HPLC-MS/MS analysis. It counts as ADME, organism-based. The conditions noted are these: in vivo.
The nature of series [2]: Plasma concentration in Sprague-Dawley rat at 10 mg/kg administered via oral gavage measured at 3 hrs by HPLC-MS/MS analysis. It counts as ADME, organism-based.
Series [3] has as its system PC-3. Put plainly: Antiproliferative activity against human PC3 cells assessed as decrease in cell viability after 3 days by WST assay. It counts as functional, cell-based. The conditions noted are these: PC-3, 72 h. The essentials: (§1)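 Cells were seeded at 3,200 per well. PC-3 and LNCaP were grown in RPMI-1640 and DU-145 in EMEM, each with 10% FBS and 1% penicillin/streptomycin, at 37 °C and 5% CO2. Cells were exposed for 3 days to at least five concentrations, with DMSO as vehicle control. WST-1 reagent was then added for 3 h at 37 °C and absorbance read at 430 nm. IC50 came from linear inhibition, averaged over triplicates.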

The subject of series [4] is DU-145. Put plainly: Potency index, ratio of curcumin IC50 to test compound IC50 for human DU145 cells. It is filed as functional.
Series [5] can be described thus: Antiproliferative activity against human LNCaP95 cells expressing androgen receptor splice variants assessed as decrease in cell viability after 5 days by trypan blue exclusion assay. The following applies: LNCaP-95, 120 h. It counts as functional, cell-based.
Series [6] has as its system PC-3. Put plainly: Induction of apoptosis in human PC3 cells assessed as late apoptotic/necrotic cells at 15 uM after 16 hrs by F2N12S/CYTOX AADvanced double staining-based flow cytometric method (reference value: 3%). It is filed as functional.
Series [7] concerns PC-3. Nature of the series: Induction of apoptosis in human PC3 cells assessed as viable cells at 10 uM after 16 hrs by F2N12S/CYTOX AADvanced double staining-based flow cytometric method (reference value: 95%). It is filed as functional. The conditions noted are these: PC-3, 16 h, read-out: Activity. (Flow cytometry measures light scatter and fluorescence of single cells or particles in a stream.)

Series [8] can be described thus: Retention time of the compound. It is filed as physicochemical.
Series [9] relates to PC-3. Nature of the series: Induction of apoptosis in human PC3 cells assessed as viable cells at 5 uM after 16 hrs by F2N12S/CYTOX AADvanced double staining-based flow cytometric method (reference value: 95%). It is filed as functional. The following applies: PC-3, 16 h, read-out: Activity.
The test system of series [10] is PC-3. Put plainly: Induction of apoptosis in human PC3 cells assessed as early apoptotic cells at 5 uM after 16 hrs by F2N12S/CYTOX AADvanced double staining-based flow cytometric method (reference value: 2%). It is filed as functional.
Series [11] concerns PC-3. Put plainly: Cell cycle arrest in human PC3 cells assessed as accumulation at G2 phase at 5 uM after 16 hrs by propidium iodide staining-based flow cytometric method (reference value: 25 to 28%). It counts as functional.
In series [12] the test system is PC-3. Nature of the series: Cell cycle arrest in human PC3 cells assessed as accumulation at G2 phase at 5 uM after 24 hrs by propidium iodide staining-based flow cytometric method (reference value: 24%). It is filed as functional.
A further series has as its system CWR22R. Put plainly: Antiproliferative activity against human 22Rv1 cells expressing androgen receptor splice variants assessed as decrease in cell viability after 5 days by trypan blue exclusion assay. It is filed as functional, cell-based. The following applies: 22Rv1, 120 h.
The subject of series [13] is PC-3. Put plainly: Induction of apoptosis in human PC3 cells assessed as early apoptotic cells at 40 uM after 16 hrs by F2N12S/CYTOX AADvanced double staining-based flow cytometric method (reference value: 2%). It is filed as functional.
The test system of series [14] is DU-145. Nature of the series: Antiproliferative activity against human DU145 cells assessed as decrease in cell viability after 3 days by WST assay. It counts as functional, cell-based. The following applies: DU-145, 72 h. An outline of the steps:
as §1

The test system of series [15] is PC-3. Put plainly: Induction of apoptosis in human PC3 cells assessed as late apoptotic/necrotic cells at 20 uM after 16 hrs by F2N12S/CYTOX AADvanced double staining-based flow cytometric method (reference value: 3%). It counts as functional.

The AUC is concentration integrated over time. Read a low AUC as less exposure. By IC50 is commonly meant the concentration at which inhibition is half-maximal. In series [1], `CCC(C)n1ccnc1/C=C/C(=O)/C=C/c1sc(C)nc1C(F)(F)F` (stereo unspecified) gave an AUC of 24.7 µg·h/mL. This compound showed a concentration at 3 h in [2] of 0.672 µg/mL. Besides, the half-maximal inhibitory concentration (IC50) with PC-3 [3] stood at 0.23 µM; in series [5] it was 0.37 µM; in the series with CWR22R it was 0.85 µM; with DU-145 [14], 0.35 µM. Further, the “Ratio IC50” value in the series with DU-145 [4] was found to be 75. For the same compound, the Activity is given as 33% in the series with PC-3 [6]; 11% with PC-3 [10]; 18% in the series on PC-3 [11]; 21% with PC-3 [12]; 25% with PC-3 [13]; 23% with PC-3 [15]. In addition, the viability at 10 µM in the series with PC-3 [7] was 49%. Further, the Retention_time in series [8] is recorded as 4.35 min. Besides, in the series on PC-3 [9], the viability at 5 µM was determined as 50%.
